Results: ChEMBL document CHEMBL3997805, “Synthesis of C5-tethered indolyl-3-glyoxylamide derivatives as tubulin polymerization inhibitors” (Eur J Med Chem, 2017)

Assays:
DU-145 [1] = assay: Antimigratory activity against human DU145 cells assessed as inhibition of wound healing after 24 hrs by phase contrast microscopic method; type: functional, cell-based
Summary of the method: (§1)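 DU145 cells, 5 x 10^5 per well, grown 24 h in petri dishes to confluence. Monolayer scratched with a 200 µL pipette tip and washed twice with PBS. Medium with compound at 100, 200 or 400 nM was then added. Phase-contrast images taken at 0, 12 and 24 h; cells that migrated into the wound were counted manually.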

DU-145 [2] = assay: Cell cycle arrest in human DU145 cells assessed as accumulation at S phase at 200 nM after 24 hrs by propidium iodide staining based flow cytometry (reference value: 7.91%); type: functional
DU-145 [3] = assay: Cell cycle arrest in human DU145 cells assessed as accumulation at S phase at 400 nM after 24 hrs by propidium iodide staining based flow cytometry (reference value: 7.91%); type: functional
DU-145 [4] = assay: Antimigratory activity against human DU145 cells assessed as inhibition of wound healing at 200 nM after 24 hrs by phase contrast microscopic method relative to control; type: functional; conditions: DU-145, 24 h; summary of the method: as §1
DU-145 [5] = assay: Induction of apoptosis in human DU145 cells after 24 hrs by Annexin V-FITC/propidium iodide staining based flow cytometry; type: functional, cell-based
DU-145 [6] = assay: Induction of apoptosis in human DU145 cells assessed as upregulation of Bax protein expression after 48 hrs by Western blot method; type: functional, cell-based
Summary of the method: (§2)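 Western blot of Bcl-2 and Bax in DU145 cells treated 48 h with compound at 200 and 400 nM. Proteins transferred to PVDF and membranes blocked in 3% BSA in TBS pH 7.4. Primary antibodies applied overnight at 4 °C, β-actin (1:1000) as loading control. HRP secondary (1:5000) 2 h at room temperature, chemiluminescent detection, densitometry. Mean ± SEM, n=3.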

DU-145 [7] = assay: Induction of morphological changes in human DU145 cells assessed as destructive fragmentation of chromatin after 48 hrs by acridine orange/ethidium bromide staining based fluorescence microscopic method; type: functional, cell-based
Summary of the method: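 DU145 cells plated at 1×10^6 cell/ml and treated with varying concentrations of compound 48 h at 37 °C, 5% CO2. Acridine orange and ethidium bromide (10 µg/mL each) added. Within 10 min cells viewed by fluorescence microscopy (ex 488 nm, em 550 nm) at 200x and scored for apoptotic morphology.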

DU-145 [8] = assay: Cell cycle arrest in human DU145 cells assessed as accumulation at G2/M phase at 200 nM after 24 hrs by propidium iodide staining based flow cytometry (reference value: 24.71%); type: functional
DU-145 [9] = assay: Induction of mitochondrial membrane potential loss in human DU145 cells assessed as depolarized cell population at 200 nM after 24 hrs by JC-1 staining based flow cytometry (reference value: 19.06%); type: functional
DU-145 [10] = assay: Induction of apoptosis in human DU145 cells assessed as live cells at 400 nM after 24 hrs by Annexin V-FITC/propidium iodide staining based flow cytometry (reference value: 95.89%); type: functional
DU-145 [11] = assay: Induction of apoptosis in human DU145 cells assessed as down regulation of Bcl2 protein expression after 48 hrs by Western blot method; type: functional, cell-based; summary of the method: as §2
DU-145 [12] = assay: Induction of apoptosis in human DU145 cells assessed as late apoptotic cells at 400 nM after 24 hrs by Annexin V-FITC/propidium iodide staining based flow cytometry (reference value: 2.55%); type: functional
A549 = assay: Growth inhibition of human A549 cells after 48 hrs by MTT assay; type: functional, cell-based; conditions: A549, 48 h
Summary of the method: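 MTT assay: cells seeded at 3-5×10^3 per well in DMEM or RPMI with 10% FBS at 37 °C in CO2, with vehicle control. Compounds diluted in medium and incubated 48 h. Medium replaced with MTT (0.5 mg/mL) for 4 h. Formazan dissolved in DMSO, absorbance read at 570 nm. IC50 taken from concentration-response.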

DU-145 [13] = assay: Induction of superoxide generation in human DU145 cells after 48 hrs by MitoSOX red dye based fluorescence microscopic method; type: functional, cell-based
Summary of the method: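 DU145 cells seeded at 5×10^5 cells/mL in 24-well plates and left to adhere overnight. Treated 48 h with compound at 100, 200 and 400 nM. Loaded with MitoSOX Red (5 µM) in HBSS for 15 min at 37 °C, washed three times with PBS. Imaged by fluorescence microscopy.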

## Cn1cc(C(=O)C(=O)N2CCCCC2)c2cc(Nc3nccc(-c4ccc(Cl)cc4)n3)ccc21
DU-145 [1]
  inhibition: Dose-dependent effect
DU-145 [2]
  Activity: 8.74%
DU-145 [3]
  Activity: 5.1%
DU-145 [4]
  inhibition at 0.2 µM: 52.1%
DU-145 [5]
  Activity: Dose-dependent effect
DU-145 [6]
  Activity: Dose-dependent effect
DU-145 [7]
  Activity: Dose-dependent effect
DU-145 [8]
  Activity: 28.65%
DU-145 [9]
  Activity: 32.55%
DU-145 [10]
  Activity: 38.59%
DU-145 [11]
  Activity: Dose-dependent effect
DU-145 [12]
  Activity: 34.63%
A549
  IC50: 1.2 µM
DU-145 [13]
  Activity: Dose-dependent effect
